Where two headings read alike, the source gives them in different places.
How the values were obtained:
HSA = HSA (Homo sapiens, UniProt P02768); experiment: HSA tryptophan fluorescence quenching; format: binding; conditions: for Stern–Volmer quenching constant Ksv × 10^4: values × 10^4, HSA 2.5 μM, Tris–HCl pH 7.4, 10% DMSO, 24 h; for ΔG: ΔG = −RT ln Kb; for predominant interaction mode with HSA: according to Ross's proposal from the signs of ΔH and ΔS
How it was run: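 HSA in Tris–HCl (4.5 mM Trizma HCl, 0.5 mM Trizma base, 50 mM NaCl) held at 2.5 μM with test compound at 1, 2.5, 5, 10, 15, 20, 25 or 30 μM, using 10% DMSO. Incubated 24 h in a water bath at 300 K or 310 K. Excitation 270 nm, emission 300–500 nm, triplicates. Intensity at 330 nm fitted to Stern–Volmer (F0/F vs [Q]) and log((F0−F)/F) vs log[Q]. ΔG = −RT ln Kb.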

[1] = test system: bovine serum albumin (BSA); conditions: cited from earlier work

Sequence of HSA (P02768 25-609): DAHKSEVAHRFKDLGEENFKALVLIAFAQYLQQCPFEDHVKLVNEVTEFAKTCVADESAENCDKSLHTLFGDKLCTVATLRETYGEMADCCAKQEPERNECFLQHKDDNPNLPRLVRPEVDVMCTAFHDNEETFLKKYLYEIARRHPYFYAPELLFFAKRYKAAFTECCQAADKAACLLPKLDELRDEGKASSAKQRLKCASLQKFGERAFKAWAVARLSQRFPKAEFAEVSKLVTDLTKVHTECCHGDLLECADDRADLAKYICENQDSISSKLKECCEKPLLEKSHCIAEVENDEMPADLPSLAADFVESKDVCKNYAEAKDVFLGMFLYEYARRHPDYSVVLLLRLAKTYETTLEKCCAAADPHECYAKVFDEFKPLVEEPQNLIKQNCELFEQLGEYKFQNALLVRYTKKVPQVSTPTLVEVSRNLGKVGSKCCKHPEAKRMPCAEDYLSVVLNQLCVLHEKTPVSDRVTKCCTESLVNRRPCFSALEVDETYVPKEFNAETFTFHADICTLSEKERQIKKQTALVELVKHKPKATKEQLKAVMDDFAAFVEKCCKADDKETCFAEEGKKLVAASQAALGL

| Structure (SMILES) | ΔS (HSA; T 300 K) | Stern–Volmer quenching constant Ksv × 10^4 (HSA; T 300 K) | ΔG (HSA; T 300 K) | ΔS (HSA; T 310 K) | Stern–Volmer quenching constant Ksv × 10^4 (HSA; T 310 K) | ΔG (HSA; T 310 K) | predominant interaction mode with HSA (HSA) | fluorescence quenching mechanism (HSA; from temperature dependence of Ksv at 300 and 310 K) | binding constant to BSA ([1]; HPBI complexed with benzoxaborole) | binding constant to BSA ([1]; free HPBI) |
| --- | --- | --- | --- | --- | --- | --- | --- | --- | --- | --- |
| COc1ccc(/C=C/c2ccc(B3OC(C)(C)C(C)(C)O3)cc2)cc1 [3b] | 82.1 J mol^−1 K^−1 | 5.91 M^−1 | -23.8 kJ/mol | 83.3 J mol^−1 K^−1 | 8.69 M^−1 | -26.6 kJ/mol | hydrophobic interactions | dynamic fluorescence quenching mechanism | – | – |
| COc1ccc(/C=C/c2cccc3c2COB3O)cc1 [5a] | 105.1 J mol^−1 K^−1 | 10.1 M^−1 | -29.3 kJ/mol | 122.4 J mol^−1 K^−1 | 17.7 M^−1 | -35.9 kJ/mol | hydrophobic interactions | – | – | – |
| COc1ccc(/C=C/c2ccc(B(O)O)cc2)cc1 [7a] | 74.5 J mol^−1 K^−1 | 1.05 M^−1 | -28.0 kJ/mol | 22.9 J mol^−1 K^−1 | 0.53 M^−1 | -12.9 kJ/mol | electrostatic forces | – | – | – |
| Oc1ccccc1-c1nc2ccccc2[nH]1 [HPBI, 2-(2-hydroxyphenyl)benzimidazole] | – | – | – | – | – | – | – | – | 1.2e+06 M⁻¹ | 20000 M⁻¹ |

Reference: paper PMC12505120 (RSC Advances, 2025)
